In ChEMBL document CHEMBL1125418, “Antimycobacterial activity of a series of pyrazinoic acid esters” (1992):

Experiments:
Format in all cases: functional
[1] = tested on: Mycobacterium tuberculosis; experiment: In vitro activity against Mycobacterium. tuberculosis (strain type-ATCC 35828)at pH 6.6
Outline: (§1)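 Twofold serial dilutions (200–3.12 µg/mL) in 7H10 agar with 10% OADC enrichment at pH 6.6, in compartmented plates. Plates were stored at 4 °C and used within 24–48 h. A no-drug compartment served as control for each isolate. Plates were incubated for 4 weeks at 37 °C. MIC was the lowest concentration giving 99% (2 log) growth inhibition.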

[2] = tested on: Mycobacterium tuberculosis; experiment: In vitro activity against Mycobacterium. tuberculosis (strain type-BUR)at pH 6.6; outline: as §1
[3] = tested on: Mycobacterium tuberculosis; experiment: In vitro activity against Mycobacterium. tuberculosis (strain type-ATCC 35828)at pH 5.8
Outline: (§2)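 Middlebrook 7H10 agar plus 10% OADC at pH 5.8 in compartmented plates, with serial twofold dilutions from 200 to 3.12 µg/mL. Plates were prepared 24–48 h before use and stored at 4 °C. A drug-free compartment was included per isolate. Incubation was 37 °C for 4 weeks. MIC was the lowest level producing 99% (2 log) inhibition of growth.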

[4] = tested on: Mycobacterium tuberculosis; experiment: In vitro activity against Mycobacterium. tuberculosis (strain type-BUR)at pH 5.8
Mycobacterium kansasii [5] = experiment: In vitro activity against Mycobacterium. kansasii (strain type-SWK)at pH 5.8
Outline: (§3)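 Pyrazinamide-resistant isolate SWK tested on Middlebrook 7H10 agar plus 10% OADC adjusted to pH 5.8. Compartmented plates hold 2-fold dilutions from 200 to 3.12 µg/mL, prepared 24–48 h before use and kept at 4 °C, with a drug-free compartment. Incubation was 37 °C for 4 weeks. MIC is the lowest level causing 99% (2 log) growth inhibition.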

Mycobacterium kansasii [6] = experiment: In vitro activity against Mycobacterium. kansasii (strain type-SWK) […]
Mycobacterium kansasii [7] = experiment: In vitro activity against Mycobacterium strain SCH (Mycobacterium kansasii)
Outline: (§4)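 Agar dilution MIC against pyrazinamide-resistant clinical isolates on Middlebrook 7H10 agar with 10% OADC at pH 5.8 or pH 6.6. Serial 2-fold dilutions span 200–3.12 µg/mL in compartmented plates made 24–48 h ahead and stored at 4 °C. Each isolate has a drug-free control. Plates were incubated at 37 °C for 4 weeks. MIC is the lowest concentration giving 99% (2 log) growth inhibition.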

[8] = tested on: Mycobacterium tuberculosis; experiment: In vitro activity against Mycobacterium strain DOL (Mycobacterium tuberculosis)
[9] = tested on: Mycobacterium tuberculosis; experiment: In vitro activity against Mycobacterium strain LEL (Mycobacterium tuberculosis)
[10] = tested on: Mycobacterium tuberculosis; experiment: In vitro inhibitory activity against Mycobacterium tuberculosis (strain type-ATCC 35828) pH 6.6; outline: as §1
[11] = tested on: Mycobacterium tuberculosis; experiment: In vitro activity against Mycobacterium strain DUB (Mycobacterium tuberculosis); details: Mycobacterium tuberculosis; read-out: MIC
[12] = tested on: Mycobacterium tuberculosis; experiment: In vitro inhibitory activity against Mycobacterium tuberculosis (strain type-H37Rv) at pH 6.6; details: Mycobacterium tuberculosis; read-out: MIC
[13] = tested on: Mycobacterium tuberculosis; experiment: In vitro inhibitory activity against Mycobacterium tuberculosis (strain type-H37Rv) at pH 5.8; outline: as §2
[14] = tested on: Mycobacterium tuberculosis; experiment: In vitro inhibitory activity against Mycobacterium tuberculosis (strain type-ATCC 35828)at pH 5.8; outline: as §2
Mycobacterium kansasii [15] = experiment: In vitro activity against Mycobacterium strain SWK (Mycobacterium kansasii); outline: as §4
[16] = tested on: Mycobacterium tuberculosis; experiment: In vitro activity against Mycobacterium strain DOU (Mycobacterium tuberculosis)
Outline: (§5)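 Agar dilution in compartmented plates of Middlebrook 7H10 agar with 10% OADC, adjusted to pH 5.8 or pH 6.6. Twofold compound dilutions spanned 200–3.12 µg/mL. Plates were made 24–48 h ahead and held at 4 °C. MIC (µg/mL) was the lowest concentration giving 99% (2 log) growth inhibition.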

[17] = tested on: Mycobacterium tuberculosis; experiment: In vitro activity against Mycobacterium strain MCQ (Mycobacterium tuberculosis); outline: as §5
Mycobacterium kansasii [18] = experiment: In vitro inhibitory activity against Mycobacterium kansasii (strain type-SWK)at pH 5.8; outline: as §3
[19] = tested on: Mycobacterium tuberculosis; experiment: In vitro activity against Mycobacterium strain ING (Mycobacterium tuberculosis); outline: as §5
[20] = tested on: Mycobacterium tuberculosis; experiment: In vitro activity against Mycobacterium strain GLA (Mycobacterium tuberculosis)
[21] = tested on: Mycobacterium tuberculosis; experiment: In vitro activity against Mycobacterium tuberculosis (strain type-BUR) at pH 5.8; outline: as §2
Mycobacterium kansasii [22] = experiment: In vitro inhibitory activity against Mycobacterium kansasii (strain type-SWK) pH 6.6
Outline: (§6)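 MIC for pyrazinamide-resistant isolate SWK by agar dilution in Middlebrook 7H10 with 10% OADC at pH 6.6. Serial 2-fold dilutions run 200–3.12 µg/mL in compartmented plates prepared 24–48 h in advance and stored at 4 °C. A drug-free control is included. Plates were held at 37 °C for 4 weeks. The endpoint is 99% (2 log) inhibition of growth.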

[23] = tested on: Mycobacterium tuberculosis; experiment: In vitro activity against Mycobacterium strain BAK (Mycobacterium tuberculosis)
[24] = tested on: Mycobacterium tuberculosis; experiment: In vitro activity against Mycobacterium strain WOO (Mycobacterium tuberculosis); outline: as §5
[25] = tested on: Mycobacterium tuberculosis; experiment: In vitro activity against Mycobacterium strain ATCC 35828 (Mycobacterium tuberculosis); outline: as §5
[26] = tested on: Mycobacterium tuberculosis; experiment: In vitro activity against Mycobacterium strain BUR (Mycobacterium tuberculosis); outline: as §5
[27] = tested on: Mycobacterium tuberculosis; experiment: In vitro activity against Mycobacterium strain SMA (Mycobacterium tuberculosis)
[28] = tested on: Mycobacterium tuberculosis; experiment: In vitro activity against Mycobacterium strain CES (Mycobacterium tuberculosis); outline: as §5
Mycobacterium kansasii [29] = experiment: In vitro activity against Mycobacterium. kansasii (strain type-SWK) pH 6.6; outline: as §6
[30] = tested on: Mycobacterium tuberculosis; experiment: In vitro activity against Mycobacterium. tuberculosis (strain type-ATCC 35828) at pH 6.6; outline: as §1
[31] = tested on: Mycobacterium tuberculosis; experiment: In vitro activity against Mycobacterium. tuberculosis (strain type-H37Rv) at pH 5.8
[32] = tested on: Mycobacterium tuberculosis; experiment: (§7) In vitro activity against Mycobacterium. tuberculosis (strain type-H37Rv) at pH 6.6; outline: as §1
[33] = tested on: Mycobacterium tuberculosis; experiment: as §7; remark: listed apart in the source
Mycobacterium kansasii [34] = experiment: In vitro activity against Mycobacterium. kansasii (strain type-SWK)at pH 6.6; outline: as §6
Mycobacterium kansasii [35] = experiment: In vitro activity against Mycobacterium. kansasii (strain type-SWK).at pH 6.6; outline: as §6
Mycobacterium kansasii [36] = experiment: In vitro activity against Mycobacterium. kansasii (strain type-SWK).at pH 5.8; outline: as §3
[37] = Mycobacterium tuberculosis, read-out: MIC

Measured: MIC

CC(C)(C)c1ccc(OC(=O)c2cnccn2)cc1
50 µg/mL: [2]
25 µg/mL: [1] | [3] | [4]; [37] | Mycobacterium kansasii [5]

O=C(OCCCl)c1cnccn1
25 µg/mL: [3] | Mycobacterium kansasii [6]
6.25 µg/mL: [4]; [37]

CN(C)CCOC(=O)c1cnccn1
> 200 µg/mL: [10] | Mycobacterium kansasii [22]
50 µg/mL: Mycobacterium kansasii [7] | [25]
25 µg/mL: [9]; [37] | [11] | [14] | [16] | [17] | [19] | [20]; [37] | [21] | [23]; [37] | [24] | [26] | [27]; [37] | [28]
12.5 µg/mL: [8]; [37] | [13]
100 µg/mL: [12] | Mycobacterium kansasii [15]
200 µg/mL: Mycobacterium kansasii [18]

O=C(OCC(F)(F)F)c1cnccn1
12.5 µg/mL: [20]; [37] | [28]
50 µg/mL: [9]
25 µg/mL: [3] | Mycobacterium kansasii [7] | [8] | [4]; [37] | [11] | [17] | [19] | [31]; [37] | [23]; [37] | [24] | [25] | [26] | [27]
200 µg/mL: Mycobacterium kansasii [15]
100 µg/mL: [16] | [32] | Mycobacterium kansasii [5]
> 200 µg/mL: Mycobacterium kansasii [29] | [30]

Cc1ccc(OC(=O)c2cnccn2)cc1
6.25 µg/mL: [8]; [37] | [17] | [20]
200 µg/mL: [1] | Mycobacterium kansasii [34]
100 µg/mL: [2]
12.5 µg/mL: [3] | Mycobacterium kansasii [7] | [9] | [4] | Mycobacterium kansasii [15] | [16] | [31] | [23] | Mycobacterium kansasii [5] | [25] | [26] | [28]
25 µg/mL: [33] | [11] | [19] | [24] | [27]; [37]

O=C(Oc1ccc([N+](=O)[O-])cc1)c1cnccn1
50 µg/mL: [33]; [37]
12.5 µg/mL: [4]; [37] | [31]; [37]
200 µg/mL: [1] | Mycobacterium kansasii [35]
25 µg/mL: [3] | Mycobacterium kansasii [36]

CCCOC(=O)c1cnccn1
12.5 µg/mL: Mycobacterium kansasii [35] | Mycobacterium kansasii [7]
< 3.12 µg/mL: [8]; [37] | [4]; [37] | [11] | [16] | [17] | Mycobacterium kansasii [36] | [19] | [31]; [37] | [23]; [37] | [26] | [27]; [37] | [28]
25 µg/mL: [1] | [33]
6.25 µg/mL: [3] | [9]; [37] | Mycobacterium kansasii [15] | [20] | [25]
